High-throughput results: PubChem BioAssay, Sanford-Burnham Center for Chemical Genomics
Only some compounds are listed: those with a hit (about 2.5% of all), similar ones and a draw of the others.
FLuc inh counter: counter-screen for luciferase assay inhibitors: firefly luciferase inhibition. P08659. ATPLite firefly luciferase biochemical luminescence, 10 min. inhibition, % at 10 µM. 200,000 tested, 1.5% active. AID 1006;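 active = inhibition above about 50% when tested at 10 µM, limit read from the data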
Target sequence (P08659 whole entry, looked up): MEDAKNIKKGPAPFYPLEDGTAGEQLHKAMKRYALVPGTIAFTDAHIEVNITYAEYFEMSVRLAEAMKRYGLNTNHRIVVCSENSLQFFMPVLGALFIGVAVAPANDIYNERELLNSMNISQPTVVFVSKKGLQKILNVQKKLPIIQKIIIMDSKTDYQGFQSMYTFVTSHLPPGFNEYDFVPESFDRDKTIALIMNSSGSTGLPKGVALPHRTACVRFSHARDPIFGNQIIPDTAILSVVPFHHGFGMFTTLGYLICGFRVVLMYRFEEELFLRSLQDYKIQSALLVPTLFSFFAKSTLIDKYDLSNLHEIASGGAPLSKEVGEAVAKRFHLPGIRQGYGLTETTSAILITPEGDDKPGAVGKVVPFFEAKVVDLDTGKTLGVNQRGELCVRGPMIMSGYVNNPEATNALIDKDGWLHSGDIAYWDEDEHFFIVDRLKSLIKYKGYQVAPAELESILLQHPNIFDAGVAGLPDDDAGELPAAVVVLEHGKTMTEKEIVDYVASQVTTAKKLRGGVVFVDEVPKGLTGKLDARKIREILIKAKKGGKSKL
PMI act hi M6P: increases human PMI activity with near-saturating mannose 6-phosphate | P34949 | coupled PMI enzyme assay, resazurin fluorescence, 20 min; stronger effect = higher value; 1 = untreated enzyme, 0 = substrate-free blank | activation factor at 20 µM | 190,000 tested, 0.34% active;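 active = activation factor of 2 or more at 20 µM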
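Test system: Human PMI in coupled enzyme assay | Input: 15 ng/mL PMI | Medium: HEPES-buffered pH 7.4 with magnesium and detergent | Compound: One concentration, 20 µM, in 1% DMSO | Incubation: Enzyme reaction with compound 20 min at room temperature | Detection: Diaphorase-driven resazurin-to-resorufin fluorescence, excitation 544, emission 590 nm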
Diaphorase act: counter-screen for diaphorase-based assays: diaphorase activators and chemical reducers; activation factor at 20 µM; Diaphorase/resazurin coupled assay, resorufin fluorescence, 16 min; stronger effect = higher value; 1 = vehicle wells, 0 = NADH-free wells; 190,000 tested, 0.005% active;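 active = diaphorase activity raised at least twofold by the compound at 20 µM; inactive = activation factor below 2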
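Test system: Clostridium kluyveri diaphorase, purified enzyme; input: enzyme 0.07 U/mL final; buffer or medium: 50 mM HEPES pH 7.4 with 4.542 mM MgCl2, 0.005% Tween 20; also added: 0.114 mM NADH and 0.1 mM resazurin, final amounts; schedule: 16 min enzyme reaction, ambient temperature; technique: fluorescence of resorufin, 544 nm excitation, 590 nm emission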
FLuc act counter: affects firefly luciferase, flagging false hits in luciferase stimulation screens. P08659. ATPlite luciferase biochemical, luminescence, 10 min; 0 = ATP-free wells, 1 = DMSO control. activation factor at 10 µM. 200,000 tested, under 10 active. AID 1027;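 active = luciferase activation factor, scaled between plate controls, of at least 2 with compound at 10 µM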
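Assay system: Luciferase/luciferin reagent mix; Medium: PBS as buffer for the ATP substrate; Dosing: test compounds dosed from 2 mM stocks in 100% DMSO; Times: 10 min, room temperature; Signal: luminescence from luciferase reaction; Read-out: luciferase activation; Controls: No-ATP low control, compound-free enzyme-plus-ATP high control.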
PMI act: phosphomannose isomerase (human) activation; activation factor at 20 µM; AID 1214; purified human PMI, coupled resazurin fluorescence, 20 min; stronger effect = higher value; 1 = vehicle control, 0 substrate-free wells; 190,000 tested, 0.005% active; P34949;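 active = activation factor of 2 or more at 20 µM, relative to plate controls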
Diaphorase inh: diaphorase inhibition or chemical oxidation counter-screen. diaphorase resazurin-to-resorufin fluorescence, NADH, 16 min; bacterial (C. kluyveri) enzyme, not human. inhibition, % at 20 µM. 190,000 tested, 0.69% active. AID 1217;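 active = primary screen inhibition at 20 µM above a set limit, cut at about 50% in these data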
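Assay system – diaphorase enzyme from Clostridium kluyveri · Amount – diaphorase 0.14 U/mL (working solution) · Times – reaction incubation of 16 min at room temperature · Controls – No-NADH positive control and DMSO neutral control · Signal – resorufin fluorescence 544/590 nm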
Numbers stand for hits.

`CC1=NN(c2ccc(N)cc2)C(=O)C1` gave FLuc inh counter inactive, PMI act hi M6P 2, Diaphorase act inactive, FLuc act counter inactive, PMI act inactive and Diaphorase inh inactive.
For CCOC(=O)Cc1cc(=O)n2[nH]c(-c3ccc(Cl)cc3)cc2n1 the results were FLuc inh counter 57, PMI act hi M6P inactive, Diaphorase act inactive, FLuc act counter inactive, PMI act inactive and Diaphorase inh inactive.
O=C(NCC1CCCO1)c1cc(-c2ccc(Cl)cc2Cl)on1 (configuration not stated) was read as FLuc inh counter 71, PMI act hi M6P inactive, Diaphorase act inactive, FLuc act counter inactive, PMI act inactive and Diaphorase inh inactive.
O=S1(=O)CC2N=C(N(Cc3ccc(F)cc3Cl)c3ccccc3F)SC2C1 (configuration not stated) was read as FLuc inh counter inactive, PMI act hi M6P inactive, Diaphorase act inactive, FLuc act counter inactive, PMI act inactive and Diaphorase inh inactive.
Screening CC(=O)Nc1sc2c(c1C(c1ccccc1Cl)N1CCN(CCO)CC1)CCCC2 (configuration not stated) returned FLuc inh counter inactive, PMI act hi M6P inactive, Diaphorase act inactive, FLuc act counter inactive, PMI act inactive and Diaphorase inh inactive.
CCc1ccc(CN(C)CCc2ccccn2)cc1 was read as FLuc inh counter inactive, PMI act hi M6P inactive, Diaphorase act inactive, FLuc act counter inactive, PMI act inactive and Diaphorase inh inactive.
Screening COc1ccc(C(=O)N/N=C/c2c(C)[nH]c(=O)[nH]c2=O)cc1 returned FLuc inh counter inactive, PMI act hi M6P inactive, Diaphorase act inactive, FLuc act counter inactive, PMI act inactive and Diaphorase inh inactive.
For NS(=O)(=O)c1cccc(NC(=O)c2cc3ccccc3o2)c1 the results were FLuc inh counter 84, PMI act hi M6P inactive, Diaphorase act inactive, FLuc act counter inactive, PMI act inactive and Diaphorase inh inactive.
Screening CCc1ccc(C(=O)COC(=O)c2ccc(Cl)nc2)cc1 returned FLuc inh counter inactive, PMI act hi M6P inactive, Diaphorase act inactive, FLuc act counter inactive, PMI act inactive and Diaphorase inh inactive.
`CCOc1ccc(C(=O)Nc2cc(C)on2)cc1` gave FLuc inh counter 74, PMI act hi M6P inactive, Diaphorase act inactive, FLuc act counter inactive, PMI act inactive and Diaphorase inh inactive.
Screening O=C(c1cc(-c2cccc(O)c2)on1)N1CCCCC1 returned FLuc inh counter inactive, PMI act hi M6P inactive, Diaphorase act inactive, FLuc act counter inactive, PMI act inactive and Diaphorase inh inactive.
Cc1ccc(C)c(OCC(=O)Nc2ccc(S(=O)(=O)Nc3ccccn3)cc2)c1 was read as FLuc inh counter inactive, PMI act hi M6P inactive, Diaphorase act inactive, FLuc act counter inactive, PMI act inactive and Diaphorase inh inactive.
`O=C(N/N=C/c1ccc(OCc2ccccc2)cc1)c1ccncc1` gave FLuc inh counter inactive, PMI act hi M6P inactive, Diaphorase act inactive, FLuc act counter inactive, PMI act inactive and Diaphorase inh inactive.
For N/C(=N\N=C\c1ccc(O)cc1)c1nonc1N the results were FLuc inh counter 50.8, PMI act hi M6P inactive, Diaphorase act inactive, FLuc act counter inactive, PMI act inactive and Diaphorase inh inactive.
`Cc1ccc2cc(CCNC(=O)C3CCCC3)c(=O)[nH]c2c1` gave FLuc inh counter inactive, PMI act hi M6P inactive, Diaphorase act inactive, FLuc act counter inactive, PMI act inactive and Diaphorase inh inactive.
`CCN(C(=O)COC(=O)c1cc(-c2ccccc2)nc2c1c(C)nn2-c1ccccc1)C1CCS(=O)(=O)C1` (configuration not stated) gave FLuc inh counter inactive, PMI act hi M6P inactive, Diaphorase act inactive, FLuc act counter inactive, PMI act inactive and Diaphorase inh inactive.
`Cn1c(/N=C/c2cc(Cl)ccc2O)nc2ccccc21` gave FLuc inh counter inactive, PMI act hi M6P inactive, Diaphorase act inactive, FLuc act counter inactive, PMI act inactive and Diaphorase inh inactive.
CCO[C@H]1OC(C(N)=O)=C[C@@H](c2ccc(Br)cc2)[C@@H]1CCCO was read as FLuc inh counter inactive, PMI act hi M6P inactive, Diaphorase act inactive, FLuc act counter inactive, PMI act inactive and Diaphorase inh inactive.
CCO[C@@H]1OC(C(=O)Nc2ccccc2)=C[C@H](c2ccc(Br)cc2)[C@H]1CCCO was read as FLuc inh counter inactive, PMI act hi M6P inactive, Diaphorase act inactive, FLuc act counter inactive, PMI act inactive and Diaphorase inh 56.1.
For Clc1ccccc1-c1ccc(CN2CCN(c3ccccc3)CC2)o1 the results were FLuc inh counter inactive, PMI act hi M6P inactive, Diaphorase act inactive, FLuc act counter inactive, PMI act inactive and Diaphorase inh inactive.
Screening NC(=O)[C@@H]1CCCN1Cc1nc(Cc2ccccc2Cl)no1 returned FLuc inh counter inactive, PMI act hi M6P inactive, Diaphorase act inactive, FLuc act counter inactive, PMI act inactive and Diaphorase inh inactive.
Screening COc1ccc(C(=O)/C=C2\Sc3ccccc3N2C)cc1 returned FLuc inh counter 71.3, PMI act hi M6P inactive, Diaphorase act inactive, FLuc act counter inactive, PMI act inactive and Diaphorase inh inactive.
`CCOC(=O)c1nc2cc3n(c(CC(C)C)c-2c1C)CC(C)=C3C` gave FLuc inh counter inactive, PMI act hi M6P 2.4, Diaphorase act inactive, FLuc act counter inactive, PMI act inactive and Diaphorase inh inactive.
CC(C)Nc1ncnc2c1cnn2-c1ccc(Cl)cc1 was read as FLuc inh counter 64, PMI act hi M6P inactive, Diaphorase act inactive, FLuc act counter inactive, PMI act inactive and Diaphorase inh inactive.
Cc1ccc2cc(CCNC(=O)c3ccc(S(=O)(=O)N4CCCCC4)cc3)c(=O)[nH]c2c1 was read as FLuc inh counter inactive, PMI act hi M6P inactive, Diaphorase act inactive, FLuc act counter inactive, PMI act inactive and Diaphorase inh 72.1.
Screening CCOc1cc(N2CCOCC2)c(OCC)cc1NS(=O)(=O)c1ccc(Cl)s1 returned FLuc inh counter inactive, PMI act hi M6P inactive, Diaphorase act inactive, FLuc act counter inactive, PMI act inactive and Diaphorase inh inactive.
`COc1ccccc1N(C(C)=O)c1nc(C)cc(C)c1C#N` gave FLuc inh counter inactive, PMI act hi M6P inactive, Diaphorase act inactive, FLuc act counter inactive, PMI act inactive and Diaphorase inh inactive.
`Cc1ccc(-n2c(-c3ccncc3)n[nH]c2=S)c(C)c1` gave FLuc inh counter inactive, PMI act hi M6P inactive, Diaphorase act inactive, FLuc act counter inactive, PMI act inactive and Diaphorase inh inactive.
`CN(C)c1ccc(C(=O)n2nnc3ccccc32)cc1` gave FLuc inh counter 81, PMI act hi M6P inactive, Diaphorase act inactive, FLuc act counter inactive, PMI act inactive and Diaphorase inh inactive.
